Experimental data from different studies.
Protocols differ between the studies behind these lines.
Target: Tyrosine-protein kinase CSK (CSK, Homo sapiens, UniProt P41240)

| SMILES | assay | conditions | measurement | result |
| --- | --- | --- | --- | --- |
| O=c1[nH]c2ccccc2n1C1CCN(Cc2ccc(-c3[nH]c4cc5ncnc5cc4nc3-c3ccccc3)cc2)CC1 | enzyme activity | 0.5 µM | remaining activity | 101% |
| N#CC1(c2ccccn2)CCN(Cc2cc(C(=O)O)c(=O)n3ccccc23)CC1 | cell-free assay, competition with immobilised ligand | 1 µM | remaining binding | 100% |
| COc1ncccc1-c1cnn2ccc(N3CCN(C(=O)OC(C)C)CC3)nc12 | binding, competition with immobilised ligand | 1 µM | remaining binding | 100% |
| Nc1ncc(-c2nc(N3CCOCC3)nc(N3CCOCC3)n2)c(C(F)F)n1 | binding, competition with immobilised ligand | 10 µM | remaining binding | 73% |
| Cn1cc(-c2cccc(N3CCc4c(sc5c4CC(C)(C)C5)C3=O)c2CO)cc(Nc2ccncn2)c1=O | enzyme activity, inhibitor | 1 µM | inhibition | 4% |
| Cc1nn(C)cc1-c1nc2c(N3CCN(Cc4ccc(Cl)cc4)CC3)c(Cl)cnc2[nH]1 | binding, competition with immobilised ligand | 1 µM | remaining binding | 100% |
| CC(C)(C)c1cc(C=C(C#N)C#N)cc(Br)c1O | enzyme activity, inhibitor | 0.5 µM | remaining activity | 106% |
| O=C(NCc1ncc(C(F)(F)F)cc1Cl)c1ccc2c(c1)C1(CCS(=O)(=O)CC1)[C@@H](C1CC1)N2S(=O)(=O)c1ccc(F)cc1 | cell-free assay, competition with immobilised ligand | 1 µM | remaining binding | 96% |
| Cn1cc(-c2cc(F)cc(N3CCn4c(cc5c4CCCC5)C3=O)c2CO)cc(Nc2ccc(N3CCN(C4COC4)CC3)cn2)c1=O | enzyme activity, inhibitor | 0.1 µM | inhibition | 12% |
